# 697 NFkB inh: inhibitors of PMA/ionomycin-induced NF-kB reporter, 697 cells, primary screen, B-cell NF-kB inhibitor project, cell-based, luminescence, uHTS | 697 B-cell NF-kB luciferase reporter, 16 h | inhibition, % at 4 µM | 0.33% of 330,000 active; in the data active means inhibition above about 35%
# Hep lipid drop: inhibitors of hepatocyte lipid droplet formation, primary screen, imaging, high-throughput imaging, BODIPY stain; AML12 mouse hepatocytes, oleate lipid droplets; inhibition, % at 6.5 µM; 0.4% of 240,000 active;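 active means lipid droplet intensity inhibited by at least 50%, with more than 500 cells counted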
#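 Technique: fluorescence imaging, 20x objective, two fields per well / Assay system: AML12 hepatocytes (mouse) / Measure: % inhibition of lipid droplet signal / Doses: 6.5 µM single-point dosing / Incubation: overnight exposure / Reagent: 100 µM oleic acid challenge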
# Jurkat NFkB inh: inhibitors of induced NF-kB luciferase reporter, primary screen, TCR NF-kB activation inhibitor project, cell-based, luminescence, uHTS. Jurkat, PMA/ionomycin-induced NF-kB luciferase reporter. inhibition, % at 4 µM. 0.53% of 330,000 active; in the data active means inhibition above about 50%
# aSyn 5UTR inh: MLPCN primary screen, SNCA 5' untranslated region | 0.82% of 300,000 active | alpha-synuclein 5'UTR reporter, inhibitor activity | inhibition, % (tested at 7.5 µM) | AID 1813, 2009; in the data active means inhibition above about 60%;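 further: H4 neuroglioblastoma cells stably carrying SNCA 5'UTR luciferase fusion; 0% = DMSO wells and 100% = positive control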
# H9c2 TAG inh: inhibitors of triacylglycerol accumulation, primary screen, cell-based, uHTS, fluorescence, H9c2 | inhibition, % at 12.5 µM | H9c2 cells, Nile Red lipid (TAG) fluorescence; cells loaded with 200 µM oleic acid | AID 651582, 2012 | 0.66% of 230,000 active;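 active means pattern-corrected inhibition of lipid staining of at least 50% with the nuclear-stain viability signal not falling by more than 50%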;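 further: 0% = DMSO wells and 100% = triacsin C control wells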
# APP 5UTR inh: inhibitors of APP translation via 5'UTR reporter, primary screen, APP 5'UTR luciferase, SH-SY5Y cells | SH-SY5Y APP 5'UTR-luciferase reporter, luminescence | AID 1285, 2008 | 0.82% of 190,000 active | inhibition, % at 2 µM;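 active means inhibition above a set limit, derived from the sample mean plus 3 SD, cut at about 45% in these data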
# Hep lipid conf: hepatocyte lipid droplet accumulation inhibitors, confirmation, imaging, AML12 mouse hepatocytes, single concentration, high-content. BODIPY lipid droplet imaging; droplets induced with 100 µM oleic acid. 65% of 870 active. inhibition, % at 5.2 µM. shares compounds with Hep lipid drop;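 active means inhibition of lipid droplet metric at least 50%, with more than 300 cells in each of four replicates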;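 further: plate controls were DMSO with oleic acid for no effect and 5 µM Triacsin-C for full effect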
# AML12 cytotox: AML12 hepatocyte cytotoxicity, counter-screen for hepatic lipid droplet formation project, imaging, DAPI nuclear morphology imaging | shares compounds with Hep lipid drop | AML12 mouse hepatocytes; hits give high values; cells fed 100 µM oleate overnight | z-score at 5 µM | 3% of 870 active | AID 463200, 2010; in the data active means z-score above about 6.3;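 further: compound exposure lasted overnight at 37 °C before fixation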
# AML12 tox conf: AML12 hepatocyte cytotoxicity, confirmation, cytotoxicity control for hepatic lipid droplet formation project, cell-based, single concentration | AML12 mouse hepatocyte viability, ATP luminescence; cells loaded with 100 µM oleic acid | shares compounds with Hep lipid drop | cytotoxicity, % at 50 µM | 530 tested, under 10 active | AID 463219, 2010;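 active means cytotoxicity above 50% in each of four replicates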;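 further: compound exposure lasted overnight at 37 °C before the ATP read; 0% = DMSO-treated cells and 100% = wells with no cells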
# An asterisk follows results filed as active; / = not tested or not shown. Shown are actives, neighbours in structure and some others; about 1.9% of the full set was active somewhere.
SMILES,697 NFkB inh,Hep lipid drop,Jurkat NFkB inh,aSyn 5UTR inh,H9c2 TAG inh,APP 5UTR inh,Hep lipid conf,AML12 cytotox,AML12 tox conf
Cc1cc(N(CCO)CCO)ccc1N=Nc1cc(F)ccc1F,-9.4,114.8*,-41.9,-137.4,72.7*,-18.7,111.8*,0.882,20.0
COc1ccc(-n2c(O)c(/C=C3\C=Nc4ccccc43)c(=O)[nH]c2=O)cc1,6.1,/,6.4,-8.0,/,/,/,/,/
CC(=O)Nc1ccc(S(=O)(=O)Nc2ccc(Cc3ccncc3)cc2)cc1,-8.5,-10.6,3.0,-13.0,/,/,/,/,/
CCOC(=O)c1ccc(N2CCN(c3ccccc3F)CC2)c(NC(=O)Nc2ccccc2)c1,1.7,52.1*,11.7,20.0,/,-0.4,100.0*,-0.147,-4.6
CC1(C)N=C(N)N=C(N)N1c1ccc(OCC(=O)N2CCOCC2)cc1,/,/,/,/,5.4,/,/,/,/
O=C(CCNC(=O)C1CCN(S(=O)(=O)c2ccccc2)CC1)NCc1ccc(Cl)cc1Cl,0.3,55.8*,6.6,23.6,/,/,75.1*,-0.396,12.4
C=C(C)[C@@H]1CC[C@]2(C(=O)O)CC[C@]3(C)C(CCC4[C@@]5(C)CC[C@H](O)C(C)(C)C5CC[C@]43C)C12 (stereo partly specified),-18.4,57.9*,0.1,20.6,/,/,20.4,0.656,/
CC(=O)Nc1ccc(S(=O)(=O)NC2CC2)cc1,4.3,1.1,-4.7,-5.2,/,/,/,/,/
CCc1ccc(NC(=O)CSc2nnc(C)c(=O)n2N)cc1,-26.8,58.3*,-8.9,-27.1,28.9,/,89.1*,0.195,10.7
Cc1ccc(C(=O)NC(=S)N2CCN(C(=O)OC(C)(C)C)CC2)cc1Br,0.4,9.4,6.5,6.3,-12.4,-13.4,/,/,/
O=C(NCCc1ccccc1)Nc1nnc([C@@H]2C[C@H](O)[C@@H](CO)O2)s1,/,/,/,/,-9.7,/,/,/,/
O=c1[nH]cnc2sc3c(c12)CCN(Cc1ccccc1)C3,-22.5,54.7*,-15.0,3.6,/,10.1,24.5,-0.0109,/
CCc1nnc(NS(=O)(=O)c2ccc(NC(=O)c3cccc([N+](=O)[O-])c3)cc2)s1,8.9,-0.7,2.0,-4.5,/,/,/,/,/
CN(CC(=O)Nc1ncn[nH]1)S(=O)(=O)c1ccc(Cl)cc1,-0.1,-6.1,16.3,10.8,/,/,/,/,/
CCCc1cc(N2CCOCC2)n2nc(C)c(-c3ccccc3)c2n1,-7.3,63.7*,-6.4,11.2,/,/,96.1*,0.76,-1.7
Cc1c(C(=O)Nc2nccs2)oc2ccccc12,/,/,/,/,22.4,/,/,/,/
Cc1cc(C)nc(Nc2nc3ccccc3[nH]2)n1,-92.5,58.2*,-61.0,-109.1,12.5,-5.0,25.9,-0.943,/
CCOC(=O)C1=C(COC(=O)/C=C/c2cccc(OC)c2)NC(=O)NC1C (stereo unspecified),5.1,2.2,16.3,0.5,-15.8,/,/,/,/
CSc1nccc(-c2sc(SC)c(C#N)c2-c2ccccc2)n1,11.4,27.8,8.0,-10.6,28.3,/,/,/,/
Cc1sc(NC(=O)Cc2ccc3c(c2)OCO3)nc1-c1ccc2c(c1)CCN2C(=O)c1ccccc1F,-28.0,50.6*,15.8,-11.7,/,0.8,82.6*,0.173,3.2
C=CCn1c(SCC(=O)OCC)nc(C(F)(F)F)cc1=O,-2.5,-20.2,-11.8,24.1,-20.1,-1.6,/,/,/
COc1cccc(C(=O)O/N=C(\N)c2ccccn2)c1OC,-190.2,4.8,-42.7,-73.8,/,/,/,/,/
OCC[C@@H]1C[C@H](O)[C@@H](O)[C@]2(Cc3ccccc3O2)O1,10.6,62.3*,0.9,9.9,/,/,45.0,0.0827,/
